# Measurements published in ChEMBL document CHEMBL1132711 (J Med Chem, 1999).
# pEC50, pIC50, pKi: −log10 of the molar value.
# Key:
# Progesterone receptor [1] = target: T1, Progesterone receptor (Homo sapiens, UniProt P06401); assay: Compound was evaluated for its binding affinity against baculovirus expressed Progesterone receptor
# T1 sequence (P06401 whole entry): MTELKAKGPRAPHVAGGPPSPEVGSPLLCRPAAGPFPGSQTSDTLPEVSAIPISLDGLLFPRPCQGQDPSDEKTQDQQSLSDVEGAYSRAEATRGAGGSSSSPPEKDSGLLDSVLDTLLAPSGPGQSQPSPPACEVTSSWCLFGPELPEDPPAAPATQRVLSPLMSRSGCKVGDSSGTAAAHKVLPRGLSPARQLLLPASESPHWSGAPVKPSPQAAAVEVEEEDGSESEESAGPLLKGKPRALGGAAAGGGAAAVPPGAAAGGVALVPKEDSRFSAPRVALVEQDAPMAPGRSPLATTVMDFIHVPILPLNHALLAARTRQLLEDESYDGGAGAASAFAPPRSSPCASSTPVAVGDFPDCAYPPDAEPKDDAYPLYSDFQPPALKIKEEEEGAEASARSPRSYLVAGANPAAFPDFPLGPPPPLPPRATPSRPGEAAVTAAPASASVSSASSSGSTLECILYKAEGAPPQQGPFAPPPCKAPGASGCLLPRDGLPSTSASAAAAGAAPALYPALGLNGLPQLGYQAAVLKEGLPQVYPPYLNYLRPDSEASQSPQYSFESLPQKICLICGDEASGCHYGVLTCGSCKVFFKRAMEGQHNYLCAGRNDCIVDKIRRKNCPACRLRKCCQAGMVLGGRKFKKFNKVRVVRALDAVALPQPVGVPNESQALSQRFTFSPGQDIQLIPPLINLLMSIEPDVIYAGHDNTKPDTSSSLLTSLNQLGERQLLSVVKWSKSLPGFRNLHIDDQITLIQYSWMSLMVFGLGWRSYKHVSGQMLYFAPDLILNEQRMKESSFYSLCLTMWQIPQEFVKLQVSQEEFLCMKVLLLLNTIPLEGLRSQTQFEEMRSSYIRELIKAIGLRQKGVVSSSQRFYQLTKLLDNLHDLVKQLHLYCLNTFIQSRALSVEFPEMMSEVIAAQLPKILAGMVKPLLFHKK
# [2] = target: T2, Progesterone receptor (Homo sapiens) (UniProt P06401); assay: (§1) Compound was tested for agonistic activity by cotransfection assay against human Progesterone receptor in CV-1 cells; assay type: functional, cell-based
# T2 sequence (whole entry): T1 sequence (P06401 whole entry)
# Progesterone receptor [3] = target: T1, Progesterone receptor; assay: (§2) Antagonistic activity by cotransfection assay against human Progesterone receptor in CV-1 cells; assay type: functional, cell-based
# [4] = target: T2, Progesterone receptor (Homo sapiens); assay: as §2; assay type: functional, cell-based
# Progesterone receptor [5] = target: T1, Progesterone receptor; assay: as §1; assay type: functional, cell-based
# Androgen receptor = target: T3, Androgen receptor (Homo sapiens, UniProt P10275)
# T3 sequence (P10275 whole entry): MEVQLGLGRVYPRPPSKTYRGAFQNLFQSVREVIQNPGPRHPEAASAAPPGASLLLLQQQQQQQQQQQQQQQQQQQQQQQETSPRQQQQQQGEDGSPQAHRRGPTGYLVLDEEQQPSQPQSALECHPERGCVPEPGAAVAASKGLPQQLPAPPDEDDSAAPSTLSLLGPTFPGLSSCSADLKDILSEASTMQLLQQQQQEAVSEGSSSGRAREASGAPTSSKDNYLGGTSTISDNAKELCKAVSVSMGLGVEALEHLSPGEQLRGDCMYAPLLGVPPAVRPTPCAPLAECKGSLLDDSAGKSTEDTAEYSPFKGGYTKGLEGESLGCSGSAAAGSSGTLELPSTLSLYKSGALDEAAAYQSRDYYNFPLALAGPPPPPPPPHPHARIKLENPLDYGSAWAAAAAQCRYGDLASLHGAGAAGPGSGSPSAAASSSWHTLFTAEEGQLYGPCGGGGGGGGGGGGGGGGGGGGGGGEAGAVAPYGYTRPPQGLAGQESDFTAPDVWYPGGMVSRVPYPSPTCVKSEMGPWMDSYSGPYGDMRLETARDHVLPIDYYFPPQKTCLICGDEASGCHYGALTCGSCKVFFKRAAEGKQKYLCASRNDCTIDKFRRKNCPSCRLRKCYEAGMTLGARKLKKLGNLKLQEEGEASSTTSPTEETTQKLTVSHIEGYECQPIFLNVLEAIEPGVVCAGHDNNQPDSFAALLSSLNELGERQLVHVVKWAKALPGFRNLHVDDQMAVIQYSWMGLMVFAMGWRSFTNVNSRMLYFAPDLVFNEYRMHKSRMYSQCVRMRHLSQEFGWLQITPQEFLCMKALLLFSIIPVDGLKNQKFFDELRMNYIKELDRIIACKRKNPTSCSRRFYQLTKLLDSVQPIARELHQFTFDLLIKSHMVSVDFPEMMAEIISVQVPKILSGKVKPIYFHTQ
# Progesterone receptor [6] = target: T1, Progesterone receptor; assay: (§3) Agonistic activity by cotransfection assay against human Progesterone receptor in T47D cells; assay type: functional, cell-based
# [7] = target: T2, Progesterone receptor (Homo sapiens); assay: as §3; assay type: functional, cell-based
# How it was run: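 T47D human breast cancer cells (high endogenous hPR) incubated with test compound in 96-well format; alkaline phosphatase expression measured by absorbance. […] EC50 from full dose–response curves; mean of at least three separate experiments in triplicate, or single experiment where no error given.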
# Glucocorticoid receptor = target: T4, Glucocorticoid receptor (Homo sapiens, UniProt P04150)
# T4 sequence (P04150 whole entry): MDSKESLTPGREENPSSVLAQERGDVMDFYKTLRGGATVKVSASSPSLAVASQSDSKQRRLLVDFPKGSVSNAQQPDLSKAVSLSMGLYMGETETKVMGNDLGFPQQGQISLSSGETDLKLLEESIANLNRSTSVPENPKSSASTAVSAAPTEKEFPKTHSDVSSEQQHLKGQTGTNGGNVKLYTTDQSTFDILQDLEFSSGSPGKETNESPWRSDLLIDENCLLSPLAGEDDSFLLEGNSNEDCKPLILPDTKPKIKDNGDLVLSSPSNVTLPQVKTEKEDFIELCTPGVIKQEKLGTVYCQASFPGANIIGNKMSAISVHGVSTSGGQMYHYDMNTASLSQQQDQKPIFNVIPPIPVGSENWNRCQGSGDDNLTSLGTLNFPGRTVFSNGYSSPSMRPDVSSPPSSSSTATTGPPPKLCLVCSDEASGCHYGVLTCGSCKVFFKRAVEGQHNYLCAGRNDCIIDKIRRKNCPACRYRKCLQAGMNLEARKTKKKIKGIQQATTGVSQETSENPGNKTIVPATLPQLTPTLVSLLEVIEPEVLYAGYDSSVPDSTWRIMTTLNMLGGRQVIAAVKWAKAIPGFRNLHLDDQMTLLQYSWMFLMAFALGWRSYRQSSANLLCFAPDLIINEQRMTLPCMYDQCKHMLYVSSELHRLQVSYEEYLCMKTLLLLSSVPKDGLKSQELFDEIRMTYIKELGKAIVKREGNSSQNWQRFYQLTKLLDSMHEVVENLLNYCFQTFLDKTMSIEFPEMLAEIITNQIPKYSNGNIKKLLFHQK
# Progesterone receptor [8] = target: T1, Progesterone receptor; assay: Agonistic effect on transcriptional activity in T47D cells expressing human Progesterone receptor; assay type: functional, cell-based
# How it was run: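 T47D human breast cancer cells, which express high levels of hPR, incubated with test compound. Readout is absorbance from induced alkaline phosphatase expression. […] Values are the mean of at least three separate experiments in triplicate; values without SEM are from a single experiment.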
pKi (Progesterone receptor [1]),Efficacy [2],pIC50 (Progesterone receptor [3]),Efficacy [4],pEC50 (Progesterone receptor [5]),pKi (Androgen receptor),pEC50 (Progesterone receptor [6]),Efficacy [7],pKi (Glucocorticoid receptor),pEC50 (Progesterone receptor [8]),Structure (SMILES)
7.98,28%,6.85,50%,5.89,,,,,,CC1(C)C=Cc2c(ccc3c2C(c2ccc(Cl)cc2)Oc2ccccc2-3)N1 (centres undefined)
7.04,58%,5.51,56%,7.32,,,,,,C[C@@H]1CC(C)(C)Nc2ccc3c(c21)[C@H](c1ccc(Cl)cc1)Oc1ccccc1-3
8.28,36%,,,8.01,,,,,,CC1(C)Nc2ccc3c(c2C(C)(C)C1=O)C(c1ccc(Cl)cc1)Oc1ccccc1-3 (centres undefined)
7.78,93%,,,7.85,5.96,7.43,85%,6.59,,C[C@@H]1C(=O)C(C)(C)Nc2ccc3c(c21)[C@H](c1cccc(C(F)(F)F)c1)Oc1ccccc1-3
7.61,,6.42,84%,,,,,,,CC1(C)CC(=O)c2c(ccc3c2C(c2ccc(Cl)cc2)Oc2ccccc2-3)N1 (centres undefined)
,,,,,,,90%,,,CC(=O)O[C@]1(C(C)=O)CC[C@H]2[C@@H]3C[C@H](C)C4=CC(=O)CC[C@]4(C)[C@H]3CC[C@@]21C
,,,,,,,42%,,,CC1=CC(C)(C)Nc2ccc3c(c21)C(C)Oc1ccc(Cl)cc1-3 (centres undefined)
8.18,92%,,,8.00,6.14,7.63,92%,6.60,,C[C@@H]1C(=O)C(C)(C)Nc2ccc3c(c21)[C@H](c1ccccc1)Oc1ccccc1-3
,30%,5.76,81%,6.91,,,,,,C=C1CC(C)(C)Nc2ccc3c(c21)C(c1ccc(Cl)cc1)Oc1ccccc1-3 (centres undefined)
< 6.30,,5.49,69%,,,,,,,C[C@@H]1c2c(ccc3c2[C@H](c2ccc(Cl)cc2)Oc2ccccc2-3)NC(C)(C)[C@H]1O
,,,,,,7.29,55%,,,CC1=CC(C)(C)Nc2ccc3c(c21)/C(=C/c1cccc(F)c1)Oc1ccccc1-3
8.00,39%,,,7.41,,,,,,C[C@H]1CC(C)(C)Nc2ccc3c(c21)[C@H](c1ccc(Cl)cc1)Oc1ccccc1-3
< 6.30,,6.34,91%,,,,,,,C[C@H]1c2c(ccc3c2[C@H](c2ccc(Cl)cc2)Oc2ccccc2-3)NC(C)(C)[C@@H]1O
,,,,,,,48%,,7.49,CC1=CC(C)(C)Nc2ccc3c(c21)C(c1ccc(Cl)cc1)Oc1ccccc1-3 (centres undefined)
,,,,,,7.57,47%,,,CC1=CC(C)(C)Nc2ccc3c(c21)C(c1cccc(Cl)c1)Oc1ccc(F)cc1-3 (centres undefined)
7.54,103%,,,8.05,5.97,7.46,102%,6.04,,C[C@H]1C(=O)C(C)(C)Nc2ccc3c(c21)[C@H](c1ccccc1)Oc1ccccc1-3
,122%,,,,5.93,,97%,6.48,,C[C@@H]1C(=O)C(C)(C)Nc2ccc3c(c21)[C@H](c1ccc(Cl)cc1)Oc1ccccc1-3
6.91,66%,,,7.80,6.09,7.20,103%,6.60,,C[C@H]1C(=O)C(C)(C)Nc2ccc3c(c21)[C@H](c1cccc(C(F)(F)F)c1)Oc1ccccc1-3
,102%,,,,6.16,,107%,6.04,,C[C@H]1C(=O)C(C)(C)Nc2ccc3c(c21)[C@H](c1ccc(Cl)cc1)Oc1ccccc1-3
8.20,114%,,,7.33,,,,,,CC1CC(C)(C)Nc2ccc3c(c21)/C(=C/c1cccc(F)c1)Oc1ccccc1-3 (centres undefined)

Structure (SMILES),pKi (Progesterone receptor [1]),Efficacy [2],pIC50 (Progesterone receptor [3]),Efficacy [4],pEC50 (Progesterone receptor [5]),pKi (Androgen receptor),pEC50 (Progesterone receptor [6]),Efficacy [7],pKi (Glucocorticoid receptor),pEC50 (Progesterone receptor [8])
CC1C(=O)C(C)(C)Nc2ccc3c(c21)/C(=C/c1cccc(F)c1)Oc1ccccc1-3 (centres undefined),8.46,155%,,,8.06,6.25,7.60,83%,5.33,
C[C@H]1C(=O)C(C)(C)Nc2ccc3c(c21)[C@H](c1cccc(F)c1)Oc1ccccc1-3,7.55,114%,,,8.06,6.30,7.59,107%,6.06,
CC1C(=O)C(C)(C)Nc2ccc3c(c21)/C(=C/c1ccccc1)Oc1ccccc1-3 (centres undefined),8.31,133%,,,7.77,5.92,7.74,93%,6.17,
C[C@@H]1C(=O)C(C)(C)Nc2ccc3c(c21)[C@H](c1cccc(F)c1)Oc1ccccc1-3,8.59,106%,,,8.20,6.21,7.83,96%,6.71,
